Columns and labels:
4T1 tumor-bearing mice [1] = assay: In vivo biodistribution after tail vein injection; set-up: species or system BALB/c mice; conditions: 1–24 h
Procedure, shortened: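 Female BALB/c mice (4–6 weeks, 18–20 g) received 5 × 10^5 4T1 cells subcutaneously in the right flank and were grouped once tumors reached about 100 mm3. Test compound (100 μL, 2.845 mg/mL in PBS) was injected into the tail vein; free P18 in 10% DMSO/PBS served as comparator. P18 fluorescence was imaged by IVIS under isoflurane at 1, 3, 6, 9, 12 and 24 h. Mean tumor-site intensity was computed, and excised organs and tumor were imaged at 24 h.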

4T1 tumor-bearing mice [2] = assay: Tumor retention after intratumoral injection; type: in vivo, BALB/c mice; conditions: observed 6–120 h
Procedure, shortened: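 4T1 flank tumors were raised in female BALB/c mice, and test compound or free P18 solution (10 μL) was injected into the tumor. Fluorescence was imaged by IVIS under isoflurane at 6, 12, 24, 48, 72, 96 and 120 h, and tumor intensity was quantified. In a separate pair of groups, the MMP-2 inhibitor Ilomastat (8 mg/kg) was injected into the tumor 15 min before the test compound, compared with no inhibitor. Tumor fluorescence was imaged at serial time points.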

4T1 tumor-bearing mice [3] = assay: In vivo photothermal effect; set-up: species or system BALB/c mice; conditions: 6 h after tail vein injection, 660 nm, 0.5 W/cm^2, 6 min
Procedure, shortened: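 The 4T1 model was female BALB/c mice with subcutaneous flank tumors, in two groups. One group got test compound i.v. (100 μL, 2.845 mg/mL in PBS); the comparator group got free P18 solution (100 μL) under the same conditions. Infrared thermal camera images and tumor temperature curves were recorded during irradiation.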

## Purpurin 18 [P18]
4T1 tumor-bearing mice [1]
  fluorescence signal at the tumor site: barely detectable
4T1 tumor-bearing mice [2]
  course of tumor fluorescence intensity post i.t. injection: decreased gradually until 120 h
4T1 tumor-bearing mice [3]
  temperature of the tumor under laser irradiation: 41 °C

— publication PMC9519467 (Bioactive Materials, 2022)
